Series [1] in a line: Membrane permeability assessed as passive transport after 4 hrs by PAMPA. (In PAMPA a lipid-coated filter parts donor from acceptor wells.)
Series [2] can be described thus: Membrane permeability by PAMPA.
The nature of series [3]: Membrane permeability assessed as passive transport after 4 hrs by PAMPA in presence of 20% 1-propanol. The series is classed as ADME. A digest of the protocol:
(§1)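 PAMPA-BBB model, 200 µM compound in pION buffer pH 7.4 with 20% 1-propanol in the donor well. Filter coated with phospholipid mix (20 mg/mL in dodecane); acceptor holds buffer plus 1-propanol. Incubated 4 h at room temperature, saturated humidity, orbital shaking 100 rpm. Donor and acceptor quantified by RP-HPLC. % transport at 4 h and Pe (eq 1) calculated; mean ± SD.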

Series [4] in a line: Membrane permeability by PAMPA in presence of 20% 1-propanol. Type of series: ADME. As to conditions: read-out: permeability. A digest of the protocol: as §1
The next series concerns HeLa. Description: Cytotoxicity against human HeLa cells at 25 to 100 uM after 24 hrs by MTT assay. The series is classed as functional, cell-based. The procedure, abridged:
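HeLa cells seeded at 7000 cells/well and grown 24 h, then given peptide in medium (solutions centrifuged first, as not fully soluble) at 25, 50 and 100 µM for 24 h at 37 °C. MTT added at 22 h (0.5 mg/mL final) for 2 h. Formazan dissolved in 2-propanol, A570 read after 45 min. Viability is % of untreated cells; mean ± SD.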

A short description of series [5]: Stability in human serum after 12 hrs.

For orientation: share remaining means what is left of the initial amount, in per cent. Lower therefore signals a greater loss.

Where a SMILES comes first, the peptide text is derived from it. [ ]: non-standard residue; d: D form. Tpi = O=C(O)[C@@H]1Cc2c([nH]c3ccccc23)CN1; NMeW = CN[C@@H](Cc1c[nH]c2ccccc12)C(=O)O; 2Nal = N[C@@H](Cc1ccc2ccccc2c1)C(=O)O; Dopa = N[C@@H](Cc1ccc(O)c(O)c1)C(=O)O; NMehPhe = CN[C@@H](CCc1ccccc1)C(=O)O; NMeF = CN[C@@H](Cc1ccccc1)C(=O)O; NMePhg = CN[C@H](C(=O)O)c1ccccc1; 3Pal = N[C@@H](Cc1cccnc1)C(=O)O; Tic = O=C(O)[C@@H]1Cc2ccccc2CN1; Phg = N[C@H](C(=O)O)c1ccccc1

For the compound `CC(=O)N(C)[C@H](C(=O)N(C)[C@@H](Cc1ccccc1)C(=O)N(C)[C@@H](Cc1ccccc1)C(=O)N(C)[C@@H](Cc1ccccc1)C(N)=O)c1ccccc1` (Ac-[NMePhg][NMeF][NMeF][NMeF]-NH2), in series [1], the permeability worked out at 1.5%. The compound also came in with a Papp in series [2] (permeability) of 0.7 ×10⁻⁶ cm/s.

For `CC(=O)N[C@@H](Cc1c[nH]c2ccccc12)C(=O)N(C)[C@@H](Cc1ccccc1)C(=O)N(C)[C@@H](Cc1ccccc1)C(=O)N(C)[C@@H](Cc1ccccc1)C(N)=O` (Ac-W[NMeF][NMeF][NMeF]-NH2), the permeability in series [1] turned out to be 3.9%. The Papp in series [2] (permeability) turned out to be 1.8 ×10⁻⁶ cm/s.

In the case of `CC(=O)N[C@H](C(=O)N(C)[C@@H](Cc1ccccc1)C(=O)N(C)[C@@H](Cc1ccccc1)C(=O)N(C)[C@@H](Cc1ccccc1)C(N)=O)c1ccccc1` (Ac-[Phg][NMeF][NMeF][NMeF]-NH2), the permeability in series [1] is on record as 0%.

Consider `N[C@@H](Cc1ccc(O)c(O)c1)C(=O)O` [LEVODOPA], for which the permeability in series [1] and in series [3] was 0% in each case.

On to `CC(C)NCC(O)COc1cccc2ccccc12` (centres undefined) [PROPRANOLOL], for which the results for the permeability in series [1] and in series [3] were 13.5% and 14.9%, respectively. The Papp in series [2] (permeability) is 6.9 ×10⁻⁶ cm/s; in series [4] it was 8.4 ×10⁻⁶ cm/s.

In the case of `CC(=O)N(C)[C@@H](CCc1ccccc1)C(=O)N(C)[C@@H](Cc1ccccc1)C(=O)N(C)[C@@H](Cc1ccccc1)C(=O)N(C)[C@@H](Cc1ccccc1)C(N)=O` (Ac-[NMehPhe][NMeF][NMeF][NMeF]-NH2), the permeability in series [1] worked out at 3.7%. Also, the Papp in series [2] (permeability) came out at 1.8 ×10⁻⁶ cm/s.

In the case of `CN(C(=O)[C@@H]1Cc2ccccc2CN1)[C@@H](Cc1ccccc1)C(=O)N(C)[C@@H](Cc1ccccc1)C(=O)N(C)[C@@H](Cc1ccccc1)C(N)=O` (H-[Tic][NMeF][NMeF][NMeF]-NH2), in series [1], the permeability is given as 4.6%. The Papp in series [2] (permeability) is 2.2 ×10⁻⁶ cm/s.

For `CN(C(=O)[C@@H]1Cc2c([nH]c3ccccc23)CN1)[C@@H](Cc1ccccc1)C(=O)N(C)[C@@H](Cc1ccccc1)C(=O)N(C)[C@@H](Cc1ccccc1)C(N)=O` (H-[Tpi][NMeF][NMeF][NMeF]-NH2), the permeability in series [1] is given as 1.3%. The compound also had a Papp in series [2] (permeability) of 0.6 ×10⁻⁶ cm/s.

Regarding `CC(=O)N(C)[C@@H](Cc1c[nH]c2ccccc12)C(=O)N(C)[C@@H](Cc1ccccc1)C(=O)N(C)[C@@H](Cc1ccccc1)C(=O)N(C)[C@@H](Cc1ccccc1)C(N)=O` (Ac-[NMeW][NMeF][NMeF][NMeF]-NH2), in series [1], the permeability was 2.9%. In series [2] (permeability), this compound registered a Papp of 1.4 ×10⁻⁶ cm/s.

In the case of `CN(C(=O)[C@@H](N)Cc1ccc(O)c(O)c1)[C@@H](Cc1ccccc1)C(=O)N(C)[C@@H](Cc1ccccc1)C(=O)N(C)[C@@H](Cc1ccccc1)C(=O)N(C)[C@@H](Cc1ccccc1)C(N)=O` (H-[Dopa][NMeF][NMeF][NMeF][NMeF]-NH2), the permeability in series [1] came out at 2.4%. This compound came in with a Papp in series [2] of 1.1 ×10⁻⁶ cm/s.

Turning to `NC(=O)N1c2ccccc2C=Cc2ccccc21` [CARBAMAZEPINE], the permeability in series [1] came to 16.8%; in series [3], 20.6%. Further, the Papp in series [2] (permeability) was 8 ×10⁻⁶ cm/s; in series [4] it was 12.8 ×10⁻⁶ cm/s.

`CC(=O)N1Cc2[nH]c3ccccc3c2C[C@H]1C(=O)N(C)[C@@H](Cc1ccccc1)C(=O)N(C)[C@@H](Cc1ccccc1)C(=O)N(C)[C@@H](Cc1ccccc1)C(N)=O` (Ac-[Tpi][NMeF][NMeF][NMeF]-NH2): the permeability in series [1] stood at 3.2%. For the same compound, the Papp in series [2] (permeability) was 1.5 ×10⁻⁶ cm/s.

As for `CC(=O)N[C@@H](Cc1cccnc1)C(=O)N(C)[C@@H](Cc1ccccc1)C(=O)N(C)[C@@H](Cc1ccccc1)C(=O)N(C)[C@@H](Cc1ccccc1)C(N)=O` (Ac-[3Pal][NMeF][NMeF][NMeF]-NH2), the permeability in series [1] was 2.5%. The same compound had a Papp in series [2] (permeability) of 1.2 ×10⁻⁶ cm/s.

For `CC(=O)N1Cc2ccccc2C[C@H]1C(=O)N(C)[C@@H](Cc1ccccc1)C(=O)N(C)[C@@H](Cc1ccccc1)C(=O)N(C)[C@@H](Cc1ccccc1)C(N)=O` (Ac-[Tic][NMeF][NMeF][NMeF]-NH2), the permeability in series [1] is 4.3%. The compound further came in with a Papp in series [2] (permeability) of 2 ×10⁻⁶ cm/s.

For `NCCc1ccc(O)c(O)c1` [DOPAMINE], the permeability in series [1] and in series [3] was 0% throughout.

In the case of `CC(=O)N(C)[C@@H](Cc1ccccc1)C(=O)N(C)[C@@H](Cc1ccccc1)C(=O)N(C)[C@@H](Cc1ccccc1)C(=O)N(C)[C@@H](Cc1ccccc1)C(N)=O` (stereo in doubt; form 2), the Activity entry with HeLa was “Not toxic”. Besides, the amount remaining at 12 h in series [5] was determined as 91%.

Turning to `CN(C(=O)[C@H](Cc1ccc2ccccc2c1)NC(=O)[C@@H](N)Cc1ccc(O)c(O)c1)[C@@H](Cc1ccccc1)C(=O)N(C)[C@@H](Cc1ccccc1)C(=O)N(C)[C@@H](Cc1ccccc1)C(N)=O` (H-[Dopa][2Nal][NMeF][NMeF][NMeF]-NH2), in series [1], the permeability came to 0.7%. Besides, the Papp in series [2] was found to be 0.3 ×10⁻⁶ cm/s.

In the case of `Cn1c(=O)c2c(ncn2C)n(C)c1=O` [CAFFEINE], the permeability in series [1] and in series [3] was 3.6% throughout. In addition, the Papp in series [2] (permeability) and in series [4] was 1.8 ×10⁻⁶ cm/s in each case.

For `CC(=O)N[C@@H](Cc1ccc2ccccc2c1)C(=O)N(C)[C@@H](Cc1ccccc1)C(=O)N(C)[C@@H](Cc1ccccc1)C(=O)N(C)[C@@H](Cc1ccccc1)C(N)=O` (Ac-[2Nal][NMeF][NMeF][NMeF]-NH2), the Activity result with HeLa was “Not toxic”.

Consider `CC(=O)N(C)[C@@H](Cc1ccccc1)C(=O)N(C)[C@@H](Cc1ccccc1)C(=O)N(C)[C@@H](Cc1ccccc1)C(=O)N(C)[C@@H](Cc1ccccc1)C(=O)O` (Ac-[NMeF][NMeF][NMeF][NMeF]-OH), for which the permeability in series [1] was 1.9%. The same compound yielded a Papp in series [2] (permeability) of 0.9 ×10⁻⁶ cm/s.
